Shown are actives, neighbours in structure and some others; about 2% of the full set was active somewhere.
DNMT1 block: blocks human DNA methyltransferase DNMT1; inhibition (reported as % activation of signal), % at 10 µM; actives 0.83% (n = 360,000); DNMT1 molecular beacon, Hinp1I cleavage, fluorescence; P26358; in the data active = inhibition above about 50%
Scp1 inh: inhibitors of human Scp-1 phosphatase | Recombinant Scp1, phosphopeptide, malachite green phosphate absorbance | inhibition, % at 20 µM | actives 0.88% (n = 340,000) | AID 493091;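 active = inhibition above about 50% at 20 µM, limit read from the data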
Target sequence (Q9GZU7 76-261 limits assumed): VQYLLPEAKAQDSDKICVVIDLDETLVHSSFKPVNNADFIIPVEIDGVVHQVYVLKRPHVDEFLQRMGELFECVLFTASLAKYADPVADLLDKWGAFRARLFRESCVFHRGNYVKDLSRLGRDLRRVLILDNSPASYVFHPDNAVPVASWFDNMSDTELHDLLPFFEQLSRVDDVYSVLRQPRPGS
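Material – SCP-1 phosphatase catalytic domain, residues 76-261 · Buffer or medium – Acidic Tris acetate buffer with magnesium and detergent · Also added – Phospho 17-mer peptide substrate · Compound – single 20 µM dose, 1% DMSO · Times – 45 min room-temperature reaction, 5 min colour, 30 min stabiliser · Technique – Phosphate-binding colour reagent, absorbance read at 630 nm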
LMPTP inh: blocks human LMPTP phosphatase | recombinant LMPTP-A, OMFP fluorogenic substrate, fluorescence intensity | inhibition, % at 20 µM | P24666 | actives 0.22% (n = 360,000);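 active = compounds that cut the enzyme signal by at least half of the control window in the single-dose screen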
Target sequence (P24666 whole entry, looked up): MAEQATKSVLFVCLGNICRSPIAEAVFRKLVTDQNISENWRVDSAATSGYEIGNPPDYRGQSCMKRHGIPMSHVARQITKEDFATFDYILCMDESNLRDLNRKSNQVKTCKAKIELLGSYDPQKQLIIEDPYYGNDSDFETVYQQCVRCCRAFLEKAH
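Assay system: LMPTP-A phosphatase enzyme | Input: 0.625 nM enzyme | Also added: Fluorogenic phosphatase substrate OMFP at 400 µM final | Compound dosing: One test concentration per compound, 20 µM, with 3% DMSO overall | Schedule: 50 min enzyme reaction at room temperature, protected from light | Signal: Fluorescence intensity | Benchmarks: no-enzyme and uninhibited controls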
Rpn11 inh: blocks the human proteasome subunit Rpn11; inhibition, % at 20 µM; AID 588493; actives 0.59% (n = 360,000); human 26S proteasome, Ub4-pepOG fluorescence polarization; 20S core pre-blocked with epoxomicin;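 active = inhibition at 20 µM, scaled to each plate's controls, above about 33%, limit read from the data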
STEP inh: inhibitors of human striatal-enriched phosphatase STEP; recombinant STEP, OMFP fluorogenic substrate, fluorescence; actives 0.25% (n = 360,000); P54829; inhibition, % at 20 µM; AID 588621;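 active = inhibition at 20 µM, scaled per plate between control wells, above about 37%, limit read from the data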
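medium = Bis-Tris buffer pH 6.0, 2.5 mM DTT, 0.005% Tween 20 | test system = STEP (striatal-enriched tyrosine phosphatase) enzyme, cell-free | measure = normalized % inhibition | compound dosing = 20 µM, 1% DMSO | also added = 25 µM OMFP | schedule = reaction 20 min, ambient temperature | measured by = fluorescence read at 480 nm ex / 540 nm em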
A number is an active result; . = inactive; / = not tested or not shown; + = active, no number.

SMILES	DNMT1 block	Scp1 inh	LMPTP inh	Rpn11 inh	STEP inh
Cc1ccc(CN2C(=O)c3ccccc3C2c2nnnn2-c2c(C)cccc2C)cc1 (stereo unspecified)	/	/	.	/	/
Cc1cc(/C=C\c2ccc3cc(N(C)C)ccc3[n+]2C)c(C)n1-c1ccccc1	53.5	.	78.2	81.9	.
Cc1ccn2c(NC3CCCC3)c(-c3ccncc3)nc2c1	.	.	.	.	.
CCn1c(/C=C/N(C)c2ccccc2)[n+](CC)c2ccc(Cl)cc21	.	74.0	.	.	.
CCCCN(C(=O)c1ccc(C#N)cc1)c1c(N)n(CCC)c(=O)[nH]c1=O	.	.	.	.	.
COc1ccc(C2=NN(c3ccccc3)C(c3ccc(OC)c(OC)c3)C2)cc1 (stereo unspecified)	.	.	.	.	.
CC1CCN(c2ccc(NC(=O)c3ccc(Br)o3)cc2)CC1	.	.	.	.	.
Nc1cc2nc3ccccc3oc-2cc1=O	.	.	.	54.3	.
O=C(Nc1ccc2nc3n(c(=O)c2c1)CCCCC3)C(=O)N1CCN(c2ccccc2F)CC1	.	.	.	.	.
O=C(Nc1ccc2c(c1)OCCO2)C1c2ccccc2OCC(=O)N1CCc1c[nH]c2ccccc12 (stereo unspecified)	/	/	.	/	/
Cc1ccc(/C=C2/SC(=S)N(C3CCCCC3)C2=O)o1	.	.	.	101.5	.
Cc1nc(C(F)(F)F)ccc1C(=O)N1CCC1(C)C(=O)Nc1ccc2c(c1)OCO2 (stereo unspecified)	.	/	.	.	.
C=CC(=O)Nc1cccc(Oc2ccnc3[nH]ccc23)c1	.	.	.	95.4	54.2
CN(Cc1c(C(=O)N/N=C/c2ccccc2O)nnn1-c1nonc1N)C1CCCCC1	59.2	/	.	.	.
Cn1c(CC(=O)NN)c(Sc2ccccc2)c2ccccc21	.	.	.	.	.
CCOC(=O)C(C(=O)OCC)c1cc(Br)c2noc3c2c1C(=O)c1ccccc1-3	57.1	.	.	.	.
COCCNc1nc(NCc2cccc(OC)c2OC)c2sccc2n1	.	/	62.2	.	.
O=C(N/N=C/c1cc(Cl)cc([N+](=O)[O-])c1O)c1ccc2c(c1)OCO2	.	99.2	60.1	.	99.4
COc1ccc(NC(=S)N2CCC(C(=O)c3ccc(OC)cc3)CC2)cc1	.	.	.	.	.
COc1cccc(CN2C(=O)c3ccccc3S2(=O)=O)c1	.	.	.	.	.
O=C(CCN1C(=O)C2CCCCC2C1=O)Nc1nc2c(F)cc(F)cc2s1 (stereo unspecified)	.	.	.	.	.
O=C(O)c1cccc(-c2ccc(/C=C3/SC(=Nc4ccccc4)N(Cc4cccnc4)C3=O)o2)c1	.	73.3	.	.	.
O=c1c2cc(Cl)ccc2nc(-c2ccc(Cl)c(Cl)c2)n1O	.	.	54.4	.	.
CC1=NOC(=O)/C1=C\c1ccc(-c2ccc(Br)cc2)o1	61.3	.	.	.	.
O=C1/C(=C\c2ccco2)CCC/C1=C\c1ccco1	73.0	.	.	/	.
SMILES	DNMT1 block	Scp1 inh	LMPTP inh	Rpn11 inh	STEP inh
CCOC(=O)C1=C(C)N=c2s/c(=C\c3cccc(OCC(=O)O)c3)c(=O)n2C1c1ccccc1 (stereo unspecified)	.	.	.	.	.
O=C1C(=O)c2cccnc2-c2ncccc21	112.0	/	55.8	.	.
COc1cc(/C=C(\C#N)C(=O)Nc2cccc(C(=O)O)c2)ccc1OCc1ccc(Cl)cc1	.	.	.	.	85.5
O=C(Nc1ccc2nc(-c3cccs3)c(-c3cccs3)nc2c1)NC1CC1	.	.	.	36.7	.
COc1ccc(C(C#N)c2ccc(=O)[nH]n2)cc1 (stereo unspecified)	.	.	.	.	.
COc1cc(NC(=O)C(C)(C)C)c(C(=O)OCC(=O)Nc2cc(C)on2)cc1OC	.	/	.	.	.
COc1cc(Br)c(C(=O)c2nccc3cc(OC)c(OC)cc23)cc1OC	92.1	.	.	.	.
Cc1ccc(N2C(=O)c3cccc4c(N)ccc(c34)C2=O)c2cccnc12	.	67.2	.	/	.
N#Cc1c(/N=C/c2ccc(-c3ccc(C(=O)O)c(Cl)c3)o2)sc2c1CCCC2	.	.	.	.	.
O=c1c2c([N+](=O)[O-])cc([N+](=O)[O-])cc2sn1-c1ccc(Br)cc1	.	93.9	.	.	.
CN1C(=O)C(=O)N(CC(=O)Nc2ccccc2OC(F)F)C1=O	.	.	.	.	.
COC(=O)c1ccccc1NC1=C/C(=N\S(=O)(=O)c2ccc(C(=O)O)cc2)c2ccccc2C1=O	80.8	.	.	.	.
O=C(Oc1c(Cl)cc(Cl)c2cccnc12)c1cccc([N+](=O)[O-])c1	.	.	.	48.8	.

Bioassay records from PubChem BioAssay.
